Measured values taken from ChEMBL document CHEMBL1136495, “Synthesis of new 3-arylisoquinolinamines: effect on topoisomerase I inhibition and cytotoxicity” (Bioorg Med Chem Lett, 2003).

What was measured:
[1] = test system: SK-OV-3; experiment: Cytotoxic activity against SKOV-3 human ovarian tumor cell line, using sulforhodamine B (SRB) assay.; format: functional, cell-based
In short: (§1)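 In vitro sulforhodamine B (SRB) staining assay on human tumor cell lines. Values are reported as IC50 for cytotoxicity.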

[2] = test system: A549; experiment: Cytotoxic activity against A 549 human lung tumor cell line, using sulforhodamine B (SRB) assay.; format: functional, cell-based; in short: as §1
[3] = test system: HCT-15; experiment: Cytotoxic activity against HCT 15 human colon tumor cell line, using sulforhodamine B (SRB) assay.; format: functional, cell-based; in short: as §1
[4] = test system: SK-MEL-2; experiment: Cytotoxic activity against SK-MEL-2 human melanoma cell line, using sulforhodamine B (SRB) assay.; format: functional, cell-based; in short: as §1
[5] = biological target: T1, DNA topoisomerase 1 (Homo sapiens) (UniProt P11387); experiment: Inhibitory activity against Topoisomerase I in supercoiled DNA unwinding assay method; Weak activity
T1 sequence (whole entry): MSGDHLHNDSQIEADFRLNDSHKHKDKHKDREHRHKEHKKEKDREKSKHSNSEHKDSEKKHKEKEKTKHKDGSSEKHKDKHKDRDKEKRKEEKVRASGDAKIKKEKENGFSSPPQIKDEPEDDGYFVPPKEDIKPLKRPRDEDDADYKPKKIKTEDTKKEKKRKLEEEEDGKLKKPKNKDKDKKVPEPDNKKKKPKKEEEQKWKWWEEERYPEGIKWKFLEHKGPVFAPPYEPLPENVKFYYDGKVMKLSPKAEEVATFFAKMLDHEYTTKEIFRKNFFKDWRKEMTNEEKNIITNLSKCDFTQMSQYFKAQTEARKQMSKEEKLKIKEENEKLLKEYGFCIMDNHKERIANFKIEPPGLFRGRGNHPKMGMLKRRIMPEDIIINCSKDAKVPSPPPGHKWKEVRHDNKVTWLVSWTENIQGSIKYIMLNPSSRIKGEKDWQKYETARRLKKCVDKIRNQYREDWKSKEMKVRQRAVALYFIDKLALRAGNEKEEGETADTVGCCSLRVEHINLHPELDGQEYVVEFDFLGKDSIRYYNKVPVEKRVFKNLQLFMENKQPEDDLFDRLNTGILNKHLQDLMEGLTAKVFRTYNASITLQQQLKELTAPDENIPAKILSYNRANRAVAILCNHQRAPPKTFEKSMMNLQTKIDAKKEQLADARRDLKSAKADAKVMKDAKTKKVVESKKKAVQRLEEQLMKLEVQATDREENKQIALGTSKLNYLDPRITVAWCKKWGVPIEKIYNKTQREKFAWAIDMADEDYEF

[6] = test system: OCI-AML2; experiment: Cytotoxic activity against DX-100: doxorubicin (100 ng/mL) resistant AML-2 cell line was determined; format: functional
[7] = test system: OCI-AML2; experiment: Cytotoxic activity against D100 daunorubicin (100 nM) resistant AML-2 cell line was determined; format: functional
[8] = test system: OCI-AML2; experiment: Cytotoxic activity against wild type AML-2 leukemia cell line was determined; format: functional
[9] = biological target: T1, DNA topoisomerase 1 (Homo sapiens); experiment: Inhibitory activity against Topoisomerase I was determined by the supercoiled DNA unwinding assay method; Greater activity than Camptothecin

SMILES | Activity [5] | Activity [9] | IC50 [1] [µM] | IC50 [2] [µM] | IC50 [3] [µM] | IC50 [4] [µM] | Cytotoxicity [6] [µg/mL] | Cytotoxicity [7] [µg/mL] | Cytotoxicity [8] [µg/mL] | Activity [7] [µg/mL]
Cc1ccc(-c2cc3ccccc3c(N3CCCN(C)CC3)n2)cc1 |  |  | 9.34 | 1.22 | 7.84 | 6.18 |  |  |  | 
Cc1ccccc1-c1cc2ccccc2c(N)n1 |  |  | 1.81 | 3.14 | 1.92 | 2.11 |  |  |  | 
COc1cccc2c1C(=O)c1c(O)c3c(c(O)c1C2=O)C[C@@](O)(C(C)=O)C[C@@H]3O[C@H]1C[C@H](N)[C@H](O)[C@H](C)O1 [DAUNORUBICIN] |  |  |  |  |  |  | 0.43 | 0.52 | 0.001 | 
CCN1CCN(c2nc(-c3ccccc3)cc3cc(C)ccc23)CC1 |  |  | 41.8 | 18.2 | 2.42 | 11.9 |  |  |  | 
CCN1CCN(c2nc(-c3ccc(C)cc3)cc3cc(C)ccc23)CC1 | Weak activity |  | 63.4 | 26.9 | 8.07 | 14.4 |  |  |  | 
Cc1ccc2c(NCc3ccccc3)nc(-c3ccccc3)cc2c1 |  |  | 156 | 122 | 64.2 | 94.4 |  |  |  | 
Cc1ccc(-c2cc3ccccc3c(NCc3ccccc3)n2)cc1 |  |  | 193 | 168 | 171 | 133 |  |  |  | 
COc1cccc2c1C(=O)c1c(O)c3c(c(O)c1C2=O)C[C@@](O)(C(=O)CO)C[C@@H]3O[C@H]1C[C@H](N)[C@H](O)[C@H](C)O1 [DOXORUBICIN] |  |  | 1.17 |  | 1.67 | 4.78 | 3.2 | 1.93 | 0.01 | 
CN1CCN(c2nc(-c3ccccc3)cc3ccccc23)CC1 |  |  | 13.7 | 13.6 | 13.9 | 14.5 |  |  |  | 
Nc1nc(-c2ccccc2)cc2ccccc12 |  |  | 2.03 | 2.73 | 1.87 | 1.48 |  |  |  | 
CCN1CCN(c2nc(-c3ccccc3C)cc3cc(C)ccc23)CC1 |  |  | 62 | 21 | 8.65 | 12.8 |  |  |  | 
CN1CCCN(c2nc(-c3ccc(Cl)cc3)cc3ccccc23)CC1 |  |  | 20 | 11.8 | 9.78 | 8.55 |  |  |  | 
Cc1ccc(-c2cc3cc(C)ccc3c(NCCN)n2)cc1 |  | Greater activity than Camptothecin | > 300 | > 300 | > 300 | > 300 |  |  |  | 
N[C@H]1CC[C@H](Nc2nc(-c3ccccc3)cc3ccccc23)CC1 |  |  | 4.36 | 7.95 | 7.24 | 7.7 |  |  |  | 
Cc1ccc2c(N)nc(-c3ccccc3C)cc2c1.Cl |  |  | 0.21 | 0.17 | 0.17 | 0.14 | 0.0056 |  | 0.0078 | 0.0027
CN1CCCN(c2nc(-c3ccc(Br)cc3)cc3ccccc23)CC1 |  |  | 3.85 | 6.04 | 5.26 | 4.12 |  |  |  | 
Cc1ccc2c(N3CCCN(C)CC3)nc(-c3ccccc3C)cc2c1 |  |  | 0.7 | 0.44 | 1.2 | 0.99 |  |  |  | 

Continued, in another order:

Activity [5] | Activity [9] | SMILES | IC50 [1] [µM] | IC50 [2] [µM] | IC50 [3] [µM] | IC50 [4] [µM] | Cytotoxicity [6] [µg/mL] | Cytotoxicity [7] [µg/mL] | Cytotoxicity [8] [µg/mL] | Activity [7] [µg/mL]
Weak activity |  | Cc1ccc2c(NCCN)nc(-c3ccccc3C)cc2c1 | > 300 | > 300 | > 300 | > 300 |  |  |  | 
Weak activity |  | CCN1CCN(c2nc(-c3ccccc3)cc3ccccc23)CC1 | 68.9 | 55.4 | 7.22 | 95.7 |  |  |  | 
Weak activity |  | Cc1cccc(-c2cc3cc(C)ccc3c(NCc3ccccc3)n2)c1 | 146 | 171 | 111 | 88.7 |  |  |  | 
Weak activity |  | Cc1cccc(-c2cc3ccccc3c(N3CCCN(C)CC3)n2)c1 | 8.22 | 8.57 | 9.2 | 8.85 |  |  |  | 
Weak activity |  | c1ccc(CNc2nc(-c3ccccc3)cc3ccccc23)cc1 | 102 | 177 | 87.4 | 83 |  |  |  | 
 | Greater activity than Camptothecin | CCN1CCN(c2nc(-c3ccccc3Cl)cc3cc(C)ccc23)CC1 | 195 | 13.4 | 5.58 | 5.58 |  |  |  | 
Weak activity |  | Cc1ccccc1-c1cc2ccccc2c(N[C@H]2CC[C@H](N)CC2)n1 | 9.17 | 10.2 | 7.65 | 6.45 |  |  |  | 
 | Greater activity than Camptothecin | CN1CCCN(c2nc(-c3ccccc3)cc3ccccc23)CC1 | 17 | 10.8 | 11.1 | 8.38 |  |  |  | 
Weak activity |  | CC(=O)N[C@H]1CC[C@H](Nc2nc(-c3ccccc3)cc3ccccc23)CC1 | 186 | 145 | 253 | 183 |  |  |  | 
Weak activity |  | Cc1cccc(-c2cc3ccccc3c(NCc3ccccc3)n2)c1 | 168 | 103 | 108 | 85 |  |  |  | 
Weak activity |  | CN1CCCN(c2nc(-c3cccc4ccccc34)cc3ccccc23)CC1 | 3.64 | 0.52 | 1.93 | 1.98 |  |  |  | 
 | Greater activity than Camptothecin | Cc1ccc2c(NCCN)nc(-c3ccccc3)cc2c1 | > 300 | > 300 | > 300 | > 300 |  |  |  | 
Weak activity |  | Cc1ccc2c(NCCN)nc(-c3ccccc3Cl)cc2c1 | > 300 | > 300 | > 300 | > 300 |  |  |  | 
